From ChEMBL document CHEMBL1142469, “Identification of minimal sequence for HIV-1 fusion inhibitors” (Bioorg Med Chem, 2008)
Where a SMILES comes first, the peptide text is derived from it. [ ]: non-standard residue; d: D form. Aib = CC(C)(N)C(=O)O

Legend:
[1] = tested on: Human immunodeficiency virus 1; test: Antiviral activity against HIV1 in human HeLa-CD4-LTR-beta-gal (MAGI) cells assessed as inhibition of viral replication after 48 hrs by multinuclear activation of galactosidase indicator assay; conditions: Human immunodeficiency virus 1, HeLa
[2] = tested on: Human immunodeficiency virus 1; test: Binding affinity to HIV1 heptad repeat 1 peptide N36 assessed as melting temperature of drug-HR1 peptide complex
Outline: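 HR2 peptide and N36 (HR1) peptide mixed, each at 10 μM final in PBS pH 7.4, incubated 37 °C for 30 min, then followed by CD through thermal unfolding; Tm taken as the midpoint of the unfolding transition.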

| Molecule | EC50 [1] | Tm [2] |
| --- | --- | --- |
| CC[C@H](C)[C@H](NC(=O)[C@H](CCCCN)NC(=O)[C@H](CCCCN)NC(=O)[C@H](CC(=O)O)NC(=O)[C@H](Cc1c[nH]c2ccccc12)NC(=O)[C@H](CCC(=O)O)NC(=O)[C@H](CCC(=O)O)NC(=O)[C@@H](N)Cc1c[nH]c2ccccc12)C(=O)N[C@@H](CCC(=O)O)C(=O)N[C@@H](CCC(=O)O)C(=O)N[C@@H](Cc1ccc(O)cc1)C(=O)N[C@H](C(=O)N[C@@H](CCCCN)C(=O)N[C@@H](CCCCN)C(=O)N[C@H](C(=O)N[C@@H](CCC(=O)O)C(=O)N[C@@H](CCC(=O)O)C(=O)N[C@@H](CC(C)C)C(=O)N[C@H](C(=O)N[C@@H](CCCCN)C(=O)N[C@@H](CCCCN)C(=O)N[C@@H](CO)C(=O)NC(C)(C)C(=O)N[C@@H](CCC(=O)O)C(=O)N[C@@H](CCC(N)=O)C(=O)N[C@@H](CCC(N)=O)C(=O)NC(C)(C)C(=O)N[C@@H](CCCCN)C(=O)N[C@@H](CC(N)=O)C(=O)O)[C@@H](C)CC)[C@@H](C)CC)[C@@H](C)O (H-WEEWDKKIEEYTKKIEELIKKS[Aib]EQQ[Aib]KN-OH) | 7.1 nM | – |
| CC[C@H](C)[C@H](NC(=O)CNC(=O)C(C)(C)NC(=O)[C@@H](NC(=O)[C@H](Cc1ccc(O)cc1)NC(=O)CNC(=O)C(C)(C)NC(=O)[C@@H](NC(=O)[C@H](CCCCN)NC(=O)[C@H](CCCCN)NC(=O)[C@H](CC(=O)O)NC(=O)[C@H](Cc1c[nH]c2ccccc12)NC(=O)[C@H](CCC(=O)O)NC(=O)[C@H](CCC(=O)O)NC(=O)[C@@H](N)Cc1c[nH]c2ccccc12)[C@@H](C)CC)[C@@H](C)O)C(=O)N[C@@H](CCC(=O)O)C(=O)N[C@@H](CCC(=O)O)C(=O)N[C@@H](CC(C)C)C(=O)N[C@H](C(=O)N[C@@H](CCCCN)C(=O)N[C@@H](CCCCN)C(=O)N[C@@H](CO)C(=O)N[C@@H](CCC(=O)O)C(=O)N[C@@H](CCC(=O)O)C(=O)N[C@@H](CCC(N)=O)C(=O)N[C@@H](CCC(N)=O)C(=O)N[C@@H](CCCCN)C(=O)N[C@@H](CCCCN)C(=O)N[C@@H](CC(N)=O)C(=O)O)[C@@H](C)CC (H-WEEWDKKI[Aib]GYT[Aib]GIEELIKKSEEQQKKN-OH) | 270 nM | – |
| H-WEEWDKKIEEYTKKIEELIKKSEEQQKKNEEELKK-OH | 0.39 nM | 71.5 °C |
| H-WEEWDKKIEEYTKKIEELIKKS-OH | 60 nM | 63.5 °C |
| H-WEEWDKKIEEYTKKIEELIKKSEEQQKKN-OH | 0.46 nM | 65 °C |
| H-WMEWDREINNYTSLIHSLIEESQNQQEKN-OH | 46 nM | 48.5 °C |
| CC[C@H](C)[C@H](NC(=O)CNC(=O)C(C)(C)NC(=O)[C@H](CC(=O)O)NC(=O)[C@H](Cc1c[nH]c2ccccc12)NC(=O)CNC(=O)C(C)(C)NC(=O)[C@@H](N)Cc1c[nH]c2ccccc12)C(=O)N[C@@H](CCC(=O)O)C(=O)N[C@@H](CCC(=O)O)C(=O)N[C@@H](Cc1ccc(O)cc1)C(=O)N[C@H](C(=O)N[C@@H](CCCCN)C(=O)N[C@@H](CCCCN)C(=O)N[C@H](C(=O)N[C@@H](CCC(=O)O)C(=O)N[C@@H](CCC(=O)O)C(=O)N[C@@H](CC(C)C)C(=O)N[C@H](C(=O)N[C@@H](CCCCN)C(=O)N[C@@H](CCCCN)C(=O)N[C@@H](CO)C(=O)N[C@@H](CCC(=O)O)C(=O)N[C@@H](CCC(=O)O)C(=O)N[C@@H](CCC(N)=O)C(=O)N[C@@H](CCC(N)=O)C(=O)N[C@@H](CCCCN)C(=O)N[C@@H](CCCCN)C(=O)N[C@@H](CC(N)=O)C(=O)O)[C@@H](C)CC)[C@@H](C)CC)[C@@H](C)O (H-W[Aib]GWD[Aib]GIEEYTKKIEELIKKSEEQQKKN-OH) | 37.5 nM | – |
| CC[C@H](C)[C@H](NC(=O)[C@H](CC(C)C)NC(=O)[C@H](CCC(=O)O)NC(=O)[C@H](CCC(=O)O)NC(=O)[C@@H](NC(=O)[C@H](CCCCN)NC(=O)[C@H](CCCCN)NC(=O)[C@@H](NC(=O)[C@H](Cc1ccc(O)cc1)NC(=O)[C@H](CCC(=O)O)NC(=O)[C@H](CCC(=O)O)NC(=O)[C@@H](NC(=O)[C@H](CCCCN)NC(=O)C(C)(C)NC(=O)[C@H](CC(=O)O)NC(=O)[C@H](Cc1c[nH]c2ccccc12)NC(=O)[C@H](CCC(=O)O)NC(=O)C(C)(C)NC(=O)[C@@H](N)Cc1c[nH]c2ccccc12)[C@@H](C)CC)[C@@H](C)O)[C@@H](C)CC)C(=O)N[C@@H](CCCCN)C(=O)N[C@@H](CCCCN)C(=O)N[C@@H](CO)C(=O)N[C@@H](CCC(=O)O)C(=O)N[C@@H](CCC(=O)O)C(=O)N[C@@H](CCC(N)=O)C(=O)N[C@@H](CCC(N)=O)C(=O)N[C@@H](CCCCN)C(=O)N[C@@H](CCCCN)C(=O)N[C@@H](CC(N)=O)C(=O)O (H-W[Aib]EWD[Aib]KIEEYTKKIEELIKKSEEQQKKN-OH) | 0.54 nM | – |
| H-WMEWDREINNYTSLIHSLIEES-OH | > 1000 nM | 38.5 °C |
| H-YTSLIEELIKKSEEQQKKNEEELKKLEEWAKKWNWF-OH | 1.8 nM | – |
| CC[C@H](C)[C@H](NC(=O)[C@H](CC(C)C)NC(=O)[C@H](CCC(=O)O)NC(=O)[C@H](CCC(=O)O)NC(=O)[C@@H](NC(=O)[C@H](CCCCN)NC(=O)C(C)(C)NC(=O)[C@@H](NC(=O)[C@H](Cc1ccc(O)cc1)NC(=O)[C@H](CCC(=O)O)NC(=O)C(C)(C)NC(=O)[C@@H](NC(=O)[C@H](CCCCN)NC(=O)[C@H](CCCCN)NC(=O)[C@H](CC(=O)O)NC(=O)[C@H](Cc1c[nH]c2ccccc12)NC(=O)[C@H](CCC(=O)O)NC(=O)[C@H](CCC(=O)O)NC(=O)[C@@H](N)Cc1c[nH]c2ccccc12)[C@@H](C)CC)[C@@H](C)O)[C@@H](C)CC)C(=O)N[C@@H](CCCCN)C(=O)N[C@@H](CCCCN)C(=O)N[C@@H](CO)C(=O)N[C@@H](CCC(=O)O)C(=O)N[C@@H](CCC(=O)O)C(=O)N[C@@H](CCC(N)=O)C(=O)N[C@@H](CCC(N)=O)C(=O)N[C@@H](CCCCN)C(=O)N[C@@H](CCCCN)C(=O)N[C@@H](CC(N)=O)C(=O)O (H-WEEWDKKI[Aib]EYT[Aib]KIEELIKKSEEQQKKN-OH) | 2.15 nM | – |
| CC[C@H](C)[C@H](NC(=O)[C@H](CCCCN)NC(=O)[C@H](CCCCN)NC(=O)[C@H](CC(=O)O)NC(=O)[C@H](Cc1c[nH]c2ccccc12)NC(=O)[C@H](CCC(=O)O)NC(=O)[C@H](CCC(=O)O)NC(=O)[C@@H](N)Cc1c[nH]c2ccccc12)C(=O)N[C@@H](CCC(=O)O)C(=O)N[C@@H](CCC(=O)O)C(=O)N[C@@H](Cc1ccc(O)cc1)C(=O)N[C@H](C(=O)N[C@@H](CCCCN)C(=O)N[C@@H](CCCCN)C(=O)N[C@H](C(=O)NC(C)(C)C(=O)NCC(=O)N[C@@H](CC(C)C)C(=O)N[C@H](C(=O)NC(C)(C)C(=O)NCC(=O)N[C@@H](CO)C(=O)N[C@@H](CCC(=O)O)C(=O)N[C@@H](CCC(=O)O)C(=O)N[C@@H](CCC(N)=O)C(=O)N[C@@H](CCC(N)=O)C(=O)N[C@@H](CCCCN)C(=O)N[C@@H](CCCCN)C(=O)N[C@@H](CC(N)=O)C(=O)O)[C@@H](C)CC)[C@@H](C)CC)[C@@H](C)O (H-WEEWDKKIEEYTKKI[Aib]GLI[Aib]GSEEQQKKN-OH) | 25.6 nM | – |
| CC[C@H](C)[C@H](NC(=O)[C@H](CCCCN)NC(=O)[C@H](CCCCN)NC(=O)[C@H](CC(=O)O)NC(=O)[C@H](Cc1c[nH]c2ccccc12)NC(=O)[C@H](CCC(=O)O)NC(=O)[C@H](CCC(=O)O)NC(=O)[C@@H](N)Cc1c[nH]c2ccccc12)C(=O)N[C@@H](CCC(=O)O)C(=O)N[C@@H](CCC(=O)O)C(=O)N[C@@H](Cc1ccc(O)cc1)C(=O)N[C@H](C(=O)N[C@@H](CCCCN)C(=O)N[C@@H](CCCCN)C(=O)N[C@H](C(=O)N[C@@H](CCC(=O)O)C(=O)N[C@@H](CCC(=O)O)C(=O)N[C@@H](CC(C)C)C(=O)N[C@H](C(=O)N[C@@H](CCCCN)C(=O)N[C@@H](CCCCN)C(=O)N[C@@H](CO)C(=O)NC(C)(C)C(=O)NCC(=O)N[C@@H](CCC(N)=O)C(=O)N[C@@H](CCC(N)=O)C(=O)NC(C)(C)C(=O)NCC(=O)N[C@@H](CC(N)=O)C(=O)O)[C@@H](C)CC)[C@@H](C)CC)[C@@H](C)O (H-WEEWDKKIEEYTKKIEELIKKS[Aib]GQQ[Aib]GN-OH) | 31.3 nM | – |
| enfuvirtide | 15 nM | – |
| CC[C@H](C)[C@H](NC(=O)[C@H](CCCCN)NC(=O)[C@H](CCCCN)NC(=O)[C@H](CC(=O)O)NC(=O)[C@H](Cc1c[nH]c2ccccc12)NC(=O)[C@H](CCC(=O)O)NC(=O)[C@H](CCC(=O)O)NC(=O)[C@@H](N)Cc1c[nH]c2ccccc12)C(=O)N[C@@H](CCC(=O)O)C(=O)N[C@@H](CCC(=O)O)C(=O)N[C@@H](Cc1ccc(O)cc1)C(=O)N[C@H](C(=O)N[C@@H](CCCCN)C(=O)N[C@@H](CCCCN)C(=O)N[C@H](C(=O)NC(C)(C)C(=O)N[C@@H](CCC(=O)O)C(=O)N[C@@H](CC(C)C)C(=O)N[C@H](C(=O)NC(C)(C)C(=O)N[C@@H](CCCCN)C(=O)N[C@@H](CO)C(=O)N[C@@H](CCC(=O)O)C(=O)N[C@@H](CCC(=O)O)C(=O)N[C@@H](CCC(N)=O)C(=O)N[C@@H](CCC(N)=O)C(=O)N[C@@H](CCCCN)C(=O)N[C@@H](CCCCN)C(=O)N[C@@H](CC(N)=O)C(=O)O)[C@@H](C)CC)[C@@H](C)CC)[C@@H](C)O (H-WEEWDKKIEEYTKKI[Aib]ELI[Aib]KSEEQQKKN-OH) | 0.87 nM | – |
